ChEMBL document CHEMBL2029221, “Acylprolinamides: a new class of peptide deformylase inhibitors with in vivo antibacterial activity” (Bioorg Med Chem Lett, 2012)
≈ marks a conversion by molar mass, not a printed value.

What was measured:
[1] = biological target: T1, Peptide deformylase (Streptococcus pneumoniae serotype 4 (strain ATCC BAA-334 / TIGR4), UniProt Q9F2F0); assay: Inhibition of Streptococcus pneumoniae PDF assessed as formate release from fMAS peptide substrate after 20 mins by formate dehydrogenase coupled assay
T1 sequence (Q9F2F0 whole entry): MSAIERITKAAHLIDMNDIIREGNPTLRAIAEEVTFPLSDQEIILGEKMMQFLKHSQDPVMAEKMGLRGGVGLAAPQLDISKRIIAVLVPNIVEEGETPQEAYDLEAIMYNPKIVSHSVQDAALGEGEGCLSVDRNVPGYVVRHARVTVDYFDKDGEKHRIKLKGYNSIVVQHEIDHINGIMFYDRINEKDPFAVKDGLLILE

[2] = test system: Haemophilus influenzae; assay: Antibacterial activity against Haemophilus influenzae Q1 by broth microdilution method; assay type: functional
Method in brief: (§1)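 Broth microdilution following NCCLS document M7-A4. Serial two-fold dilutions from 0.06 to 64 mcg/ml were tested. The MIC was the lowest concentration preventing visible growth, with the endpoint read with the aid of a mirror reader.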

[3] = biological target: T2, Peptide deformylase (Staphylococcus aureus, UniProt P68826); assay: Inhibition of Staphylococcus aureus PDF assessed as formate release from fMAS peptide substrate after 20 mins by formate dehydrogenase coupled assay
T2 sequence (P68826 whole entry): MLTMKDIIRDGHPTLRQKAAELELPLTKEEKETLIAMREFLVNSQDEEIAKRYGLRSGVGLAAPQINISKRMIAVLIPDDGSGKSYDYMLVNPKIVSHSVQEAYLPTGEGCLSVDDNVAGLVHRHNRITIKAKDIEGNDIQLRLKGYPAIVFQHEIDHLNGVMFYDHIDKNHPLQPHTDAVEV

[4] = test system: Moraxella catarrhalis; assay: Antibacterial activity against Moraxella catarrhalis 1502 by broth microdilution method; assay type: functional; method in brief: as §1
[5] = Metabolic stability of the compound in rat blood assessed as compound remaining at 2000 ng/mL after 2 hrs; assay type: ADME, tissue-based; details: read-out: Stability
[6] = test system: Streptococcus pneumoniae; assay: Antibacterial activity against Streptococcus pneumoniae 1629 by broth microdilution method; assay type: functional; method in brief: as §1
[7] = test system: Enterococcus faecalis; assay: Antibacterial activity against Enterococcus faecalis 7 by broth microdilution method; assay type: functional; method in brief: as §1
[8] = Inhibition of Haemophilus influenzae PDF assessed as formate release from fMAS peptide substrate after 20 mins by formate dehydrogenase coupled assay
Method in brief: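 Coupled assay in which formate released from the fMAS peptide is oxidized by formate dehydrogenase, reducing NAD to NADH, read as the rise in absorbance at 340. Reactions were started by adding PDF and velocities measured for 20 min at 25 °C. Values are the mean of at least 2 runs.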

[9] = test system: Staphylococcus aureus; assay: Antibacterial activity against Staphylococcus aureus Oxford by broth microdilution method; assay type: functional; method in brief: as §1
[10] = Metabolic stability of the compound in human blood assessed as compound remaining at 2000 ng/mL after 2 hrs; assay type: ADME, tissue-based; details: read-out: Stability
Method in brief: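 Samples (n = 3) were spiked into fresh human blood at 2000 ng/mL, incubated at 37 °C for 120 min, and reported as % recovered at 2 h.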

[11] = test system: Canis familiaris; assay: Dose normalized AUC (0 to infinity) in dog at 6.5 mg/kg, po; assay type: ADME, organism-based, Canis lupus familiaris; parameters: dose 6.5 mg/kg, route oral; details: in vivo
Method in brief: (§2)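 Single-compound pharmacokinetics with n = 3 per species, given i.v. and p.o. Reported measures are plasma clearance after i.v. dosing, dose-normalized AUC(0–inf) after oral dosing, and oral bioavailability.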

[12] = test system: Streptococcus pneumoniae; assay: Antibacterial activity against Streptococcus pneumoniae 1629 infected in rat respiratory tract infection model assessed as reduction in bacterial count at 150 mg/kg, po bid for 4 days relative to control; assay type: functional
Method in brief: (§3)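 Rat respiratory tract infection models with oral b.i.d. dosing. Efficacy was read as bacterial lung counts (log10 cfu/mL) compared with non-treated controls.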

[13] = test system: Streptococcus pneumoniae; assay: Antibacterial activity against Streptococcus pneumoniae 1629 infected in rat respiratory tract infection model assessed as reduction in bacterial count at 75 mg/kg, po bid for 4 days relative to control; assay type: functional; method in brief: as §3
[14] = test system: Rattus norvegicus; assay: Dose normalized AUC (0 to infinity) in rat at 27.1 mg/kg, po; assay type: ADME, organism-based; parameters: dose 27.1 mg/kg, route oral; details: in vivo; method in brief: as §2
[15] = Plasma clearance in monkey at 3 mg/kg, iv; assay type: ADME, organism-based, Macaca mulatta; parameters: dose 3 mg/kg, route intravenous; details: rhesus monkey; method in brief: as §2
[16] = Plasma clearance in dog at 4.5 mg/kg, iv; assay type: ADME, organism-based, Canis lupus familiaris; parameters: dose 4.5 mg/kg, route intravenous; method in brief: as §2
[17] = Oral bioavailability in monkey at 5.1 mg/kg; assay type: ADME, organism-based, Macaca mulatta; details: rhesus monkey, in vivo; method in brief: as §2
[18] = test system: Rhesus monkey; assay: Dose normalized AUC (0 to infinity) in monkey at 5.1 mg/kg, po; assay type: ADME, organism-based, Macaca mulatta; parameters: dose 5.1 mg/kg, route oral; details: in vivo; method in brief: as §2
[19] = Oral bioavailability in rat at 27.1 mg/kg; assay type: ADME, organism-based; details: in vivo
Method in brief: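 Rat oral bioavailability (n = 3) was estimated from a non-crossover study comparing i.v. and p.o. dosing.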

[20] = test system: Haemophilus influenzae; assay: Antibacterial activity against Haemophilus influenzae H128 infected in rat respiratory tract infection model assessed as reduction in bacterial count at 300 mg/kg, po bid for 2 days relative to control; assay type: functional; method in brief: as §3
[21] = Oral bioavailability in dog at 6.5 mg/kg; assay type: ADME, organism-based, Canis lupus familiaris; details: in vivo; method in brief: as §2

SMILES	IC50 [1] [nM]	MIC [2] [µg/mL]	IC50 [3] [nM]	MIC [4] [µg/mL]	remaining at 2 h, 2000 ng/mL [5] [%]	MIC [6] [µg/mL]	MIC [7] [µg/mL]	IC50 [8] [nM]	MIC [9] [µg/mL]	remaining at 2 h, 2000 ng/mL [10] [%]	other results
O=CN(O)C[C@@H](CC1CCCC1)C(=O)N1CCC[C@H]1C(=O)NC(=O)OC1CCCC1	0.26	1 (≈ 2.36 µM)	1.4	≤ 0.06	0	0.125 (≈ 0.295 µM)	1 (≈ 2.36 µM)	3.1	0.5 (≈ 1.18 µM)	57.5	
O=CN(O)C[C@@H](CC1CCCC1)C(=O)N1CCC[C@H]1C(=O)NC(=O)c1ccccc1		0.5 (≈ 1.2 µM)		≤ 0.06	27.2	0.25 (≈ 0.602 µM)	1 (≈ 2.41 µM)	3.8	1 (≈ 2.41 µM)		
O=CN(O)C[C@@H](CC1CCCC1)C(=O)N1CCC[C@H]1C(=O)NC(=O)OC1CCC1	0.51	0.5 (≈ 1.22 µM)	2.4	≤ 0.06	0	0.25 (≈ 0.611 µM)	1 (≈ 2.44 µM)	5.8	0.5 (≈ 1.22 µM)	31.7	
CC(C)(C)OC(=O)NC(=O)[C@@H]1CCCN1C(=O)[C@H](CC1CCCC1)CN(O)C=O	0.52	0.25 (≈ 0.608 µM)	3.4	≤ 0.06	27.6	0.25 (≈ 0.608 µM)	1 (≈ 2.43 µM)	3.2	1 (≈ 2.43 µM)	52	
CC(C)NC(=O)NC(=O)[C@@H]1CCCN1C(=O)[C@H](CC1CCCC1)CN(O)C=O	0.31	2 (≈ 5.04 µM)	1.6	≤ 0.06		1 (≈ 2.52 µM)	4 (≈ 10.1 µM)	3	1 (≈ 2.52 µM)	99.7	
CC(C)(C)C(=O)NC(=O)[C@@H]1CCCN1C(=O)[C@H](CC1CCCC1)CN(O)C=O	1.3	2 (≈ 5.06 µM)	10	≤ 0.06	29	2 (≈ 5.06 µM)	4 (≈ 10.1 µM)	18	2 (≈ 5.06 µM)	80.6	
CC(C)OC(=O)NC(=O)[C@@H]1CCCN1C(=O)[C@H](CC1CCCC1)CN(O)C=O	0.48	0.25 (≈ 0.629 µM)	2	≤ 0.06	0	0.25 (≈ 0.629 µM)	4 (≈ 10.1 µM)	4.7	0.25 (≈ 0.629 µM)	49.6	
O=CN(O)C[C@@H](CC1CCCC1)C(=O)N1CCC[C@H]1C(=O)NC(=O)OC1CCOCC1	0.66	0.5 (≈ 1.14 µM)	4.4	≤ 0.06	9.5	0.25 (≈ 0.569 µM)	2 (≈ 4.55 µM)	3.1	1 (≈ 2.28 µM)	23	
O=CN(O)C[C@@H](CC1CCCC1)C(=O)N1CCC[C@H]1C(=O)NC(=O)NCCc1ccccc1	0.12	4 (≈ 8.72 µM)	0.86	≤ 0.06		≤ 0.06	0.5 (≈ 1.09 µM)	3.6	≤ 0.06	92.2	
O=CN(O)C[C@@H](CC1CCCC1)C(=O)N1CCC[C@H]1C(=O)NC(=O)NC1CCCC1	0.1	2 (≈ 4.73 µM)	0.52	≤ 0.06		0.125 (≈ 0.296 µM)	1 (≈ 2.37 µM)	2	0.5 (≈ 1.18 µM)	103	
CCNC(=O)NC(=O)[C@@H]1CCCN1C(=O)[C@H](CC1CCCC1)CN(O)C=O	0.44	0.5 (≈ 1.31 µM)	2	≤ 0.06	58.6	0.25 (≈ 0.654 µM)	2 (≈ 5.23 µM)	4.9	0.5 (≈ 1.31 µM)	111	AUC/dose [11]: 629.9 ng·h/mL/mg/kg; log10CFU/ml [12]: 3.86; log10CFU/ml [13]: 3.86; AUC/dose [14]: 43.3 ng·h/mL/mg/kg; clearance [15]: 29.4 mL/min/kg; clearance [16]: 36.3 mL/min/kg; bioavailability [17]: 20%; AUC/dose [18]: 111.4 ng·h/mL/mg/kg; bioavailability [19]: 30%; log10CFU/ml [20]: 4.21; bioavailability [21]: 100%
O=CN(O)C[C@@H](CC1CCCC1)C(=O)N1CCC[C@H]1C(=O)NC(=O)C1CCC1	0.7	1 (≈ 2.54 µM)	5	≤ 0.06		1 (≈ 2.54 µM)	8 (≈ 20.3 µM)	9	1 (≈ 2.54 µM)		
O=CN(O)C[C@@H](CC1CCCC1)C(=O)N1CCC[C@H]1C(=O)NC(=O)C1CCCC1	0.43	0.25 (≈ 0.613 µM)	2.5	≤ 0.06		0.25 (≈ 0.613 µM)	1 (≈ 2.45 µM)	6.1	0.5 (≈ 1.23 µM)		
O=CN(O)C[C@@H](CC1CCCC1)C(=O)N1CCC[C@H]1C(=O)NC(=O)OC1CCCCC1	0.3	1 (≈ 2.29 µM)	1.5	≤ 0.06	0.4	0.125 (≈ 0.286 µM)	0.5 (≈ 1.14 µM)	2.3	0.25 (≈ 0.571 µM)	45.8	
